V-ATPase pH: regulators of yeast V-ATPase proton pumping, primary screen, pHLuorin cytosolic pH fluorescence; S. cerevisiae; response, % at 10 µM; 0.37% of 350,000 active; AID 504577, 2011; in the data active = response mostly above about 7.3%, no sharp cut-off; inactive = mostly below about 5.4%; note: actives read high
CHOP inh: inhibitors of CHOP promoter induction, primary screen, cell-based, unfolded protein response, luciferase reporter; inhibition, % at 10 µM; CHO-K1 CHOP-promoter luciferase, tunicamycin-induced, 15-18 h; 3.8% of 220,000 active;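 active = compounds that reduced the stress-induced luciferase reporter signal by more than about 70% of percent inhibition, limit read from the data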
Tb MetRS inh: T. brucei MetRS inhibitors, primary screen, biochemical, luminescence | purified T. brucei MetRS, ATP depletion, Kinase-Glo luminescence | inhibition, % at 11.9 µM | 0.4% of 360,000 active;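 active = inhibition above a per-plate cutoff of the control wells' mean inhibition plus 3 SD, cut at about 5.5% in these data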
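Material – parasite MetRS enzyme · Medium – HEPES-MgCl2-KCl buffer plus DTT, spermine, BSA, pyrophosphatase · Reagent – ATP, methionine and E. coli bulk tRNA substrates · Times – 15 min enzyme-compound preincubation, 2 h reaction, 10 min detection, 25 °C · Measured by – luminescence of leftover ATP · Evaluation – percent inhibition relative to median high and low control wells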
UPR CHOP act: activators of apoptotic CHOP UPR arm, primary screen, cell-based, CHO-CHOP luciferase reporter, luminescence, uHTS; UPR activation; percent of tunicamycin response over DMSO baseline; activation, % at 10 µM; 0.34% of 330,000 active; AID 449763, 2010;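 active = at 10 µM dose, activation of 40% or more, normalized to positive control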
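System: CHO-CHOP luciferase reporter cell line; amount: 500 cells/well; buffer or medium: F12 medium containing 10% fetal bovine serum; incubation: 6 h compound exposure at 37 °C after overnight seeding; measured by: luciferase luminescence after 10 min with Steady-Glo reagent; evaluation: % reporter activation, DMSO baseline versus tunicamycin full activation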
XBP1 UPR activ: activators of adaptive XBP1 UPR arm, primary screen, cell-based, CHO-XBP1 luciferase reporter, luminescence, uHTS; IRE1-XBP1 UPR activation; percent of tunicamycin response, DMSO as zero; activation, % at 20 µM; 0.33% of 330,000 active;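 active = versus positive control, 20 µM dose yields 30% or more activation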
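incubation = overnight seeding at 37 °C, 6 h compound treatment at 37 °C | assay system = CHO-XBP1 cells stably carrying IRE1-XBP1-driven luciferase reporter | input = 1000 cells per well | detection = luciferase luminescence | dosing = single point, 20 µM final compound, 1% DMSO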
UPR XBP1 confirm: IRE1-XBP1 UPR arm activators, confirmation, cell-based, CHO-XBP1 luciferase reporter, luminescence, single concentration | AID 485299, 2010 | activation, % at 20 µM | 63% of 1,000 active | shares compounds with XBP1 UPR activ;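 active = reporter signal at least 30% of the positive control's activation in two or more of four replicate wells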
Hits are given with their value; - = inactive; . = no result given. The entries come from a sample that favours hits as a whole.

SMILES | V-ATPase pH | CHOP inh | Tb MetRS inh | UPR CHOP act | XBP1 UPR activ | UPR XBP1 confirm
Cc1cc(C)c(/C=N/NC(=O)c2nnn(-c3nonc3N)c2CN2CCC(C)CC2)c(C)c1 | - | . | - | - | 32 | -
CN(C)CC/C=C1\c2ccc(F)cc2Sc2cc(F)c(Cl)cc21 | - | . | - | - | 86 | 122
N=c1n(CC(=O)c2ccc([N+](=O)[O-])cc2)c2ccccc2n1Cc1ccccc1 | - | 75 | - | - | 140 | -
CCc1nc2c(OCc3ccc(C(F)(F)F)cc3)cccn2c1N(C)C(=O)c1ccncc1 | . | . | - | . | . | .
Cc1ccc(F)c(C2C3C=CCC(c4cccc(-c5ccc(N(C)C)cc5)c4)C3C(=O)N2Cc2ccccc2)c1 (stereo not drawn) | - | - | - | - | - | .
COc1ccc(OCc2cc(C(=O)NC(C)c3nc(C)cs3)no2)c(Cl)c1 (stereo not drawn) | - | . | - | . | . | .
COC(=O)c1cc([N+](=O)[O-])c(-n2ccnc2)c([N+](=O)[O-])c1 | - | 90 | - | - | 91 | 187
Cc1ccc(S(=O)(=O)c2nc(/C=C/c3ccccc3)oc2N2CCC(C(N)=O)CC2)cc1 | - | . | - | . | . | .
Brc1ccc2c(c1)C(c1ccc(N3CCOCC3)cc1)=NNC(c1cccs1)=N2 | - | - | - | - | 88 | 81
COc1cc(/C=C2\SC(=Nc3ccccc3)N(CCc3c[nH]c4ccccc34)C2=O)ccc1OC(C)C(=O)O (stereo not drawn) | - | - | - | - | - | .
O=C(O)CC(=O)Nc1cc(Cl)ccc1O | - | - | - | - | - | .
Cc1cc(C(=O)N/N=C/c2ccc(-c3cccc(Br)c3)o2)n[nH]1 | - | - | - | - | 32 | -
O=C(NCc1ccccc1CN1CCCC1)C1CCN(C(=O)c2ccc(Cl)cc2)CC1 | . | . | - | . | . | .
N#C/C(=C\Nc1ccc2cn[nH]c2c1)c1nc(-c2ccc(Cl)cc2)cs1 | - | - | - | - | 101.1 | 72.0
CCCCNc1c(-c2ccc(-c3ccc(C(C)=O)cc3)c(OC)c2)nc2cc(C)ccn12 | - | . | - | - | 40 | 38
COc1ccc(CCC(=O)Nc2cccc(S(=O)(=O)N3CCCCCC3)c2)cc1OC | - | . | - | - | - | .
Cc1ccc(Cc2c(-c3cccc(Cl)c3)nc3c(C)cc(Br)cn23)cc1 | . | . | - | . | . | .
CCC(=O)Nc1ccc(NC(=O)CSc2nc3cc4c(cc3cc2C)CCC4)cc1 | - | 94 | - | - | 50 | 40
CN(C)c1ccc(/C=N/NC(=O)c2ccc(NC(=O)c3ccccc3)cc2)cc1 | - | - | - | - | 189 | 83
C=CCc1cccc(CNc2nc3ccccc3n2CCN2CCOCC2)c1O | - | - | - | - | - | .
O=C(CSc1nc2ccccc2c(=O)n1-c1ccccc1)N1CCc2ccccc21 | - | - | - | - | 35.9 | 42.0
Cc1ccc(Nc2nc(-c3c(C)nc4ccccn34)cs2)cc1 | - | 85.3 | - | - | 41.4 | 34.8
Cc1cccc(NC(=O)N2CCCc3ccccc32)c1C | - | . | - | - | - | .
COc1ccc(/C=N/NC(=O)c2cc3c(OC)ccc(OC)c3[nH]2)cc1O | - | . | - | - | 32 | -
O=[N+]([O-])c1cccc(/C=N/Nc2nnc(-c3ccccc3)c(-c3ccccc3)n2)c1 | - | - | - | - | - | .
SMILES | V-ATPase pH | CHOP inh | Tb MetRS inh | UPR CHOP act | XBP1 UPR activ | UPR XBP1 confirm
Cc1ccc(Cl)cc1N1CCN(Cc2nc3c(c(=O)[nH]c(=O)n3C)n2CCc2ccccc2)CC1 | - | - | - | - | 46 | 55
CCCCCCCCCCOC(=O)Cn1c(COc2ccccc2OC)[n+](C)c2ccccc21 | - | . | - | - | 77 | 52
CCC/C(=N/Nc1ccc(Cl)cc1)c1cnnc(-c2ccccc2)n1 | . | . | . | - | 66.3 | 27.9
CNC(=S)N/N=C1\C(=O)c2cccc3cccc1c23 | - | - | - | - | 33.4 | -
CN1C[C@@H]2[C@@H]3C(=O)N(C)C(=O)[C@@H]3[C@](Cc3ccccc3)(C1=O)N2C(=O)c1ccccc1 | - | . | - | . | . | .
CC1(C)NC(=O)N(CC(=O)OCC(=O)Nc2cc(S(=O)(=O)N3CCCCCC3)ccc2Cl)C1=O | - | - | - | - | - | .
Cc1ccc2c(c1)C(c1ccc(N3CCOCC3)cc1)=NNC(c1cccs1)=N2 | - | - | - | - | 62 | 57
COc1c(Cl)cc(Cl)cc1/C=N/NC(=O)c1nnn(-c2nonc2N)c1CN1CCC(C)CC1 | - | . | - | - | 68 | 91
CC(=O)Nc1ccc2[nH]c3ccccc3c2c1 | - | - | - | - | - | .
Cc1cc(C)c(S(=O)(=O)Nc2ccc3c4c(cccc24)CC3)c(C)c1 | - | - | - | - | 30.2 | -
COc1cc(CNCCO)cc(Cl)c1OCc1ccccc1Cl | - | - | - | - | - | .
CN(C(=O)CCN1C(=O)c2ccccc2C1=O)c1ccccc1 | - | . | - | - | - | .
O=c1c2cc(N3CCOCC3)ccc2[nH]c(=S)n1Cc1ccco1 | - | - | - | - | - | .
Clc1nccnc1N/N=C/c1ccc(Br)cc1 | - | . | - | - | - | .
CC(C)N(C(=O)CN1C(=O)NC(c2ccccc2)(c2ccccc2)C1=O)C(C)C | - | . | - | - | - | .
CC(=O)NCCc1c[nH]c2ccc(O)cc12 | - | - | - | - | - | .
Cc1ccc2ncnc(NCCCN3CCOCC3)c2c1 | - | - | - | - | - | .
Cc1ccc2c(c1)c(N=NC(N)=S)c(O)n2Cc1ccccc1 | - | - | - | - | 33 | 41
NC(CCCCc1ccccc1)c1cccc2ccccc12 (stereo not drawn) | . | . | . | - | - | .
COc1cc2[nH]c3c(N4CCN(c5ccc(Cl)cc5)CC4)ncnc3c2cc1OC | - | - | - | - | 39 | 33
CCc1ccc(CN2CCCC(CCC(=O)N3CCN(c4ccccn4)CC3)C2)o1 (stereo not drawn) | - | - | - | - | - | .
Cc1occc1C(=O)Nc1sc2c(c1C(N)=O)CCC(C(C)(C)C)C2 (stereo not drawn) | - | - | - | - | - | .
NS(=O)(=O)c1ccc(CNC(=O)c2cc(-c3cccnc3)nc3ccc(Br)cc23)cc1 | - | . | - | - | - | .
COc1ccc(-n2nc3c(N4CCC(C(=O)NCCc5ccccc5C)CC4)nnc(C)c3c2C)cc1 | - | . | - | - | 50 | -
CCOc1cc(/C=N/Nc2nc(C)cc(=O)[nH]2)ccc1O | - | . | - | - | - | .
CC1=CN2C(=N)/C(=C/c3ccc(Sc4ccc(C)cc4)o3)C(=O)N=C2S1 | - | - | - | - | - | .
